We go through two compounds from article PMC5131535 (ACS chemical neuroscience, 2016).

The target in data set [1] is hERG (Homo sapiens, UniProt Q12809). Put plainly: Lead Profiling Screen. It is filed as binding. The note with it: among 58 GPCRs, ion channels and transporters.
The test system of data set [2] is voltage-gated sodium channel. Kind of data set: Lead Profiling Screen. It is filed as binding. The note with it: significant interaction.
Data set [3] concerns the target Kir7.1 pore mutants (Homo sapiens, UniProt O60928, A161S). It is filed as cell-based. The note with it: 3 µM, -120 mV. In short, it runs like this: (§1)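 Single pore-lining residues were mutated on a WT or M125R Kir7.1 background and expressed transiently with EGFP in HEK-293T cells. The whole-cell step-ramp protocol from a −75 mV holding potential was used, with test compound at 3 µM. Read-out was % inhibition of current at −120 mV, mean ± SEM, tested against the respective parent channel (P < 0.05).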

For data set [4], the target named is Kir7.1 pore mutants (Homo sapiens, UniProt O60928, I160M). It is filed as cell-based. The settings on record: 3 µM, -120 mV. In short, it runs like this: as §1
Chain of Kir7.1 pore mutants (Homo sapiens, UniProt O60928, I160M) (O60928 whole entry I160M): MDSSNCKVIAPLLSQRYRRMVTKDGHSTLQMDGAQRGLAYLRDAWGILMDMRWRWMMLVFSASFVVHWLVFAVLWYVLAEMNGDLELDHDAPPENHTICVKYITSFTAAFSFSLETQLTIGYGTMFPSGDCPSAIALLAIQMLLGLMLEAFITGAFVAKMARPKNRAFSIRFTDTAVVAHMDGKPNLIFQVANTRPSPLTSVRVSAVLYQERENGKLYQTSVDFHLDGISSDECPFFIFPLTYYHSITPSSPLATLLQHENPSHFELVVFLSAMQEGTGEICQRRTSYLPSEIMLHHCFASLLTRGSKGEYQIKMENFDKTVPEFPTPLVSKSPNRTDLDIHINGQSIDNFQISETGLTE
The target of data set [5] is Kir7.1 pore mutants (Homo sapiens, UniProt O60928, L146V). It is filed as cell-based. The settings on record: 3 µM, -120 mV. In short, it runs like this: as §1
Chain of Kir7.1 pore mutants (Homo sapiens, UniProt O60928, L146V) (O60928 whole entry L146V): as the sequence (O60928 whole entry I160M) above, with L146V, M160I counted along it
In data set [6] the test system is Kir7.1 pore mutants. It is filed as cell-based, human. The note with it: 3 µM, -120 mV. The essentials:
as §1

Data set [7] has as its target Kir7.1 pore mutants (Homo sapiens, UniProt O60928, T153C). It is filed as cell-based. The note with it: 3 µM, -120 mV. In short, it runs like this: as §1
Data set [8] addresses Kir7.1-WT (Homo sapiens, UniProt O60928). Kind of data set: Whole-cell patch clamp, Kir7.1-WT. It is filed as cell-based. The note with it: read-out: Kir7.1-WT IC50, -120 mV. In short, it runs like this: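 Human Kir7.1 (WT or mutant) was transiently co-transfected with EGFP into HEK-293T cells, which were replated next day on poly-L-lysine coverslips. Whole-cell clamp used bath 5 mM KCl, pH 7.4, and pipette 135 mM KCl, pH 7.3. Cells were held at −75 mV, stepped 500 ms to −120 mV, then ramped to 120 mV, every 5 s. Increasing test-compound doses were superfused, then BaCl₂ block; current read at −120 mV; variable-slope Hill fit, mean of n = 5.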
For orientation: In patch-clamp work, channel activity is measured electrically.

For data set [9] the following is noted: plasma.
For data set [10] the following is noted: plasma. The source holds these as a separate data set.
For data set [11] the following is noted: plasma. The source holds these as a separate data set.

Several values for one entry are separate records, joined by “and”; a condition that tells them apart may be missing. Equal values may be shown once. Entries after “also recorded” stand apart in the source; their conditions may differ.

Chain of Kir7.1-WT (O60928 whole entry, the tested form may be a part): as the sequence (O60928 whole entry I160M) above, with M160I counted along it
Chain of hERG (Q12809 whole entry): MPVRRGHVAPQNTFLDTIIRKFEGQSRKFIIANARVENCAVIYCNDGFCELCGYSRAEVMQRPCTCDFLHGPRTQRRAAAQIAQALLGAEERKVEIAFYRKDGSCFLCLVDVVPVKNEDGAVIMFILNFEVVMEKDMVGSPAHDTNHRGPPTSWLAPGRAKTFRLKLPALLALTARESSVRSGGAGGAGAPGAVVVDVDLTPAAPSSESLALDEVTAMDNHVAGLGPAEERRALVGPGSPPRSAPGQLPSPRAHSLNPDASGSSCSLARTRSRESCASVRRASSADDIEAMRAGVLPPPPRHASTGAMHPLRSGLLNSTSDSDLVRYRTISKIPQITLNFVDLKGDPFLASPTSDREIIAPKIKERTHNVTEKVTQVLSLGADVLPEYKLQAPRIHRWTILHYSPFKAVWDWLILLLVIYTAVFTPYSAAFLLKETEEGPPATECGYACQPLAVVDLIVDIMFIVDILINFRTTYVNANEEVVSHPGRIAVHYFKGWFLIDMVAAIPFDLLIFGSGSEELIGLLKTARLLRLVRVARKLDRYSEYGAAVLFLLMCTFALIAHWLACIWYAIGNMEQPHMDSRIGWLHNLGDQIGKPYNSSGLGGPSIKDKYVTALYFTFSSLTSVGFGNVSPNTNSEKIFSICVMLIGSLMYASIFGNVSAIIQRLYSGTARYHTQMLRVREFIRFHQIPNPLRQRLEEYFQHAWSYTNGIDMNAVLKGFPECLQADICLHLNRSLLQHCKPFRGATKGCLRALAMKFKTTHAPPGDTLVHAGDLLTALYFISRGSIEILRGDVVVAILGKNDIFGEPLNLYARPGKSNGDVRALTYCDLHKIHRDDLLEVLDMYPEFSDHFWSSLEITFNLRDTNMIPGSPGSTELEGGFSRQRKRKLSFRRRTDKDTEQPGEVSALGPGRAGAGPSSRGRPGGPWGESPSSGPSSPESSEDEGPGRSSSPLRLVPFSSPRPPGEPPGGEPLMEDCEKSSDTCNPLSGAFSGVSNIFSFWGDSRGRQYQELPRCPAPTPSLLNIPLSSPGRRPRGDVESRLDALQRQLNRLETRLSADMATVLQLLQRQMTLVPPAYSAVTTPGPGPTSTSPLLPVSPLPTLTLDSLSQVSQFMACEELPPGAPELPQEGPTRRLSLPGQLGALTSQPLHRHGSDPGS
Chain of Kir7.1 pore mutants (Homo sapiens, UniProt O60928, T153C) (O60928 whole entry T153C, the tested form may be a part): as the sequence (O60928 whole entry I160M) above, with T153C, M160I counted along it
Chain of Kir7.1 pore mutants (Homo sapiens, UniProt O60928, A161S) (O60928 whole entry A161S): as the sequence (O60928 whole entry I160M) above, with M160I, A161S counted along it

Consider `CC(C)OC(=O)NC1CCN(Cc2cc(Cl)c3cccnc3c2O)CC1` [Compound 19, iso-Propyl (1-((5-chloro-8-hydroxyquinolin-7-yl)methyl)piperidin-4-yl)carbamate], for which the “Ancillary pharmacology, hERG” value in data set [1] is recorded as “clean ancillary pharmacology”. In addition, the “Radioligand displacement, voltage-gated sodium channel” value in data set [2] is recorded as over 50%.
On to `Oc1c(CN2CCC(Cc3ccccc3)CC2)cc(Cl)c2cccnc12` [VU714], for which the “Effect of mutation A161S on Kir7.1 inhibition” value in data set [3] was “no effect”. The “Effect of mutation I160M on Kir7.1 inhibition” value in [4] is “no effect”. Also, the “Effect of mutation L146V on Kir7.1 inhibition” value in data set [5] is recorded as “no effect”. For the same compound, in [6], the “Effect of double mutation E149Q and A150S on sensitivity” value was “additive loss of VU714 sensitivity; also recorded: virtually eliminated block of the channel”; the “Effect of mutation E149D on block” value was “no effect on block”. The “Effect of mutation T153C/WT on channel inhibition” value in [7] is “increased channel inhibition”. Moreover, the half-inhibitory concentration (IC50) – broadly, the point on the concentration scale where inhibition reaches its midpoint – in [8] is 1400 nM and ~2000 nM. Also, in data set [9], the “PPB (%Fu) Rat” value is recorded as 1.8%. Further, in data set [10], the “PPB (%Fu) Mouse” value is reported as 0.7%. For the same compound, in data set [11], the “PPB (%Fu) Human” value is 0.5%.
